We go through one compound from ChEMBL document CHEMBL1141088, “A new pyridazine series of GABAA alpha5 ligands” (J Med Chem, 2005).

The term clearance denotes the rate of elimination divided by the concentration. As a reminder, the Ki is a dissociation constant, usually derived from enzyme kinetics or from competition with a known ligand. In general, half-life refers to how long it takes for the measured level to halve. A low value points to rapid decline.

Data set [1] can be described thus: Low volume of distribution of compound determined after iv administration at 1 mg/kg dose as a solution(1 mg/mL) in a PEG 300:H2O(3:1). To be noted: rat, in vivo, read-out: Vdss. Type of data set: ADME, organism-based. Also on record: dose 1 mg/kg, route intravenous. In outline:
(§1)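 Single rat, cannulated, given 100 units heparin, recovered 48 h, fasted overnight. Dosed 1 mg/kg iv bolus (1 mL/kg) in PEG 300:water 3:1. Serial blood sampled to 6 h and plasma analysed by LC-MS/MS with diazepam internal standard. Cl in mL/min/kg from plasma, T1/2 in hours from 1–3 h data, Vdss in L/kg.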

A short description of data set [2]: Clearance of compound determined after iv administration at 1 mg/kg dose as a solution(1 mg/mL) in a PEG 300:H2O(3:1). Type of data set: ADME, organism-based. Also noted: dose 1 mg/kg, route intravenous. As to conditions: rat, in vivo. In outline: as §1
Data set [3] addresses T1, GABA-A receptor; alpha-3/beta-3/gamma-2 (Homo sapiens, UniProt P18507+P28472+P34903).
T1 sequence (P18507 whole entry): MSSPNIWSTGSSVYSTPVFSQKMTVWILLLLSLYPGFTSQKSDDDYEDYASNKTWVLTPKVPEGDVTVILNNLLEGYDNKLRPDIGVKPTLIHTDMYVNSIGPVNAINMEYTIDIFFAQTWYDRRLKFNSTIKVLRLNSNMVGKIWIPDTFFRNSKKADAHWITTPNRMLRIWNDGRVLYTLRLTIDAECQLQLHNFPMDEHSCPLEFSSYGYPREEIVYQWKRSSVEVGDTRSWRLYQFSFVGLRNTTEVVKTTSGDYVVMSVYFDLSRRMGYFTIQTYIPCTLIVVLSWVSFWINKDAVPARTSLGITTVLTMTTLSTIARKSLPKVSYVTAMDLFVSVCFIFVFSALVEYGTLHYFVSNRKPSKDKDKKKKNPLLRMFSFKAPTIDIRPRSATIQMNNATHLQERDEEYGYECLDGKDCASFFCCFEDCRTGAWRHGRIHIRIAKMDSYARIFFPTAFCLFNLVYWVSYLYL
T1 sequence (P28472 whole entry): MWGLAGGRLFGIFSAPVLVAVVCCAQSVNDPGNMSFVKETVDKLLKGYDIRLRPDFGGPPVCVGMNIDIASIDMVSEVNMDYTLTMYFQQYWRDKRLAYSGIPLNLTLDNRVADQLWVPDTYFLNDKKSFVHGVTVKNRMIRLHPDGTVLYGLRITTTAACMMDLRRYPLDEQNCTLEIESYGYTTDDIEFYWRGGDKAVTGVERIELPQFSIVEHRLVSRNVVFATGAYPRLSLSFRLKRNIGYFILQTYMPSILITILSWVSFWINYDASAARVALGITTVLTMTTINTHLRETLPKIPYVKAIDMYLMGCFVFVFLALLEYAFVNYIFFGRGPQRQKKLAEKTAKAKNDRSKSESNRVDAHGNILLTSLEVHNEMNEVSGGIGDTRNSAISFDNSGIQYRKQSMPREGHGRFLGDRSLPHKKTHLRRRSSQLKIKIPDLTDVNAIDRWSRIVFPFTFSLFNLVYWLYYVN
T1 sequence (P34903 whole entry): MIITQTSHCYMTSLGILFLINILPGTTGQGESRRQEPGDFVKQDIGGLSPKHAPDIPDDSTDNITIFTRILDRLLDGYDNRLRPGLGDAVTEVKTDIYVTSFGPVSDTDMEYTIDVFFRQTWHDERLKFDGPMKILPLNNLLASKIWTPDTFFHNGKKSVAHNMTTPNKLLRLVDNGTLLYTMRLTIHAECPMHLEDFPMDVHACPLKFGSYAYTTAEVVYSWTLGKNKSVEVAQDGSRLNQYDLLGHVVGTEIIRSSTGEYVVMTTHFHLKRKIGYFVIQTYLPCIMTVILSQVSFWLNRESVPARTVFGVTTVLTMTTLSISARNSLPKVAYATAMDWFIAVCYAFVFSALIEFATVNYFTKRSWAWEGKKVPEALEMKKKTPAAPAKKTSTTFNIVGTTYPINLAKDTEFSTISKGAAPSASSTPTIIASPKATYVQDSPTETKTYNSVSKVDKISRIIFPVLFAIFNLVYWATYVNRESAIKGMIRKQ
Description: Displacement of [3H]-Ro- 15-1788 binding from human recombinant Gamma-aminobutyric acid A receptor alpha-3-beta-3-gamma-2 expressed in mouse fibroblast L(tk-) cells (30 min at 24 degrees C, pH 7.4). Type of data set: cell-based. In short, it runs like this: (§2)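 Membranes from L(tk-) cells stably expressing human α1, α3 or α5 β3γ2 in 50 mM Tris pH 7.4. [3H]Ro15-1788 at 1.8 nM final, 30 min at 24 °C. Nonspecific binding set with 10 µM flunitrazepam, total binding in 0.1% DMSO. Filtration, scintillation counting. Ki is mean ± SEM of ≥3 independent determinations.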
(In general: Loss of bound radioactivity is the signal in a displacement assay; it reports binding, not function.)

The target of data set [4] is T2, GABA-A receptor; alpha-5/beta-3/gamma-2 (Homo sapiens, UniProt P18507+P28472+P31644).
T2 sequence (P18507 whole entry): T1 sequence (P18507 whole entry)
T2 sequence (P28472 whole entry): T1 sequence (P28472 whole entry)
T2 sequence (P31644 whole entry): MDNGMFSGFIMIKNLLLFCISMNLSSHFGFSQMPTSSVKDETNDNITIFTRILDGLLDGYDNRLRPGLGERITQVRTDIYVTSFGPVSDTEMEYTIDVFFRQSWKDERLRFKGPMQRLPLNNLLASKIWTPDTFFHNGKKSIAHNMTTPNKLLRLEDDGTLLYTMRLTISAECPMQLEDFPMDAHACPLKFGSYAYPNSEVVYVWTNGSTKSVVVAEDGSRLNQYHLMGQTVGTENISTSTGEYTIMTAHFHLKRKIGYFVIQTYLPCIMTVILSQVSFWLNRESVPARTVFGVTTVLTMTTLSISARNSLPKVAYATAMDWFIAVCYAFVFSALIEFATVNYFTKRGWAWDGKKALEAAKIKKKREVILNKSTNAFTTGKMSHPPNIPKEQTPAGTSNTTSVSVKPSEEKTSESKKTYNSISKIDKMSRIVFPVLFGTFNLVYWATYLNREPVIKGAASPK
Description: Displacement of [3H]-Ro- 15-1788 binding from human recombinant Gamma-aminobutyric acid A receptor alpha-5-beta-3-gamma-2 expressed in mouse fibroblast L(tk-) cells (30 min at 24 degrees C, pH 7.4). Type of data set: cell-based. In outline: as §2

The target of data set [5] is GABA-A receptor; alpha-3/beta-3/gamma-2 (Homo sapiens) (UniProt P18507+P28472+P34903). Kind of data set: Efficacy at GABAA alpha-3-beta-3-gamma-2 receptor expressed in mouse fibroblast L(tk-) cells measured at 300 nM derived from at least three plates/day screened over a minimum of 2 days. Type of data set: functional, cell-based. In outline: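 FRET membrane-potential (VIPR) assay in L(tk-) cells with receptor expression induced 24 h by 1 µM dexamethasone. Dye-loaded 30 min in low-Cl- HEPES buffer pH 7.4: 4 µM CC2-DMPE, 1 µM DiSBAC2(3), 0.5 mM tartrazine. Basal read 8 s, compound at 300 nM, half-maximal GABA 22 s later, 1 Hz reads. Background-subtracted 460/580 nm ratio, normalized to DMCM as -100%.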

Data set [6] can be described thus: Half life of compound determined after iv administration at 1 mg/kg dose as a solution(1 mg/mL) in a PEG 300:H2O(3:1). Also on record: dose 1 mg/kg, route intravenous. To be noted: rat, in vivo. Type of data set: ADME, organism-based. In short, it runs like this:
as §1

On to `N#Cc1cccc(-c2cnnc(-c3ccccc3)c2)c1`, for which the Vd in data set [1] stood at 1.5 L/kg. The same compound showed a clearance in data set [2] of 36 mL/min/kg. Besides, the Ki was 14 nM in data set [3] and 5.2 nM in data set [4]. The same compound yielded an Efficacy in data set [5] of -4. For the same compound, the half-life in data set [6] was 36 min.
